The results in this text go back to ChEMBL document CHEMBL1145465, “PhoU is a persistence switch involved in persister formation and tolerance to multiple antibiotics and stresses in Escherichia coli” (2007).

Holding throughout (assay type): functional
Assay [1] relates to Escherichia coli. Kind of assay: Antibacterial activity against Escherichia coli K12 containing deletion deltaphoU mutant assessed as cell count in stationary phase at 100 ug/ml after 1 day. The method, boiled down: (§1)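 Wild-type W3110-derived deletion mutants were made by the Datsenko–Wanner method. Log-phase or stationary-phase cultures were exposed to ampicillin 100 μg/ml in MOPS minimal medium at pH 5.0, at 37°C without shaking. Aliquots were taken at set times, washed in saline and plated on LB for viable CFU/ml.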

The subject of assay [2] is Escherichia coli. Description: Antibacterial activity against Escherichia coli K12 PhoU wild type W3110 assessed as cell count at 100 ug/ml.
Assay [3] relates to Escherichia coli. Description: Antibacterial activity against Escherichia coli K12 mutant JHU313 at 100 ug/ml after 48 hrs by disc diffusion method. The method, boiled down:
(§2)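 Kirby-Bauer disc assay: log-phase LB culture was spread on LB agar for confluent growth. 7-mm nitrocellulose discs were soaked in antibiotic at the listed concentration and placed on the agar. After 48 h at 37°C, the diameter of the inhibition zone was measured in mm.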

For assay [4], the system named is Escherichia coli. Description: Antibacterial activity against Escherichia coli K12 PhoU wild type W3110 assessed as cell count in stationary phase at 100 ug/ml after 5 hrs. The method, boiled down:
(§3)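 Log-phase or stationary-phase cultures exposed to ampicillin 100 μg/ml in MOPS minimal medium (pH 5.0) at 37°C without shaking, for 5 h up to 10 days. Aliquots were taken at each time point, washed in saline and plated on LB plates for viable CFU/ml.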

The test system of assay [5] is Escherichia coli. Description: Antibacterial activity against Escherichia coli K12 containing PhoU mutant assessed as cell count in log phase at 100 ug/ml after 5 hrs. The method, boiled down:
(§4)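 Log-phase or stationary-phase cultures were exposed to ampicillin (100 μg/ml) or norfloxacin (3 μg/ml) in MOPS minimal medium, pH 5.0, at 37°C without shaking, for 5 h to 10 days. Aliquots were saline-washed and plated on LB for CFU/ml.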

Assay [6] deals with Escherichia coli. Kind of assay: Antibacterial activity against Escherichia coli K12 PhoU wild type W3110 after 16 hrs by serial dilution method. The following applies: K12, 16 h. The method, boiled down:
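Serial twofold antibiotic dilutions in LB broth; log-phase inoculum 10⁶ to 10⁷ bacteria/ml; 16 h at 37°C. MIC was the lowest concentration with no visible growth. MBC was the concentration giving a 100-fold CFU drop below the seeded inoculum.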

Assay [7] deals with Escherichia coli. Kind of assay: Antibacterial activity against Escherichia coli K12 PhoU wild type W3110 assessed as cell count in log phase at 100 ug/ml after 5 hrs. The method in brief: as §3
Assay [8] relates to Escherichia coli. Kind of assay: Antibacterial activity against Escherichia coli K12 PhoU wild type W3110 assessed as cell count in log phase at 100 ug/ml after 1 week. The method in brief:
as §3

The test system of assay [9] is Escherichia coli. Description: Antibacterial activity against Escherichia coli K12 mutant JHU313 containing plasmid vector after 16 hrs by serial dilution method. The following applies: K12, 16 h. The method, boiled down:
(§5)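 Twofold serial antibiotic dilutions in LB broth were seeded with 10⁶–10⁷ bacteria/ml from log-phase culture and incubated 16 h at 37°C. MIC was taken as the lowest concentration with no visible growth. MBC was taken as the concentration giving a 100-fold CFU drop from the inoculum.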

Assay [10] relates to Escherichia coli. Description: Antibacterial activity against Escherichia coli K12 containing deletion deltahipA mutant assessed as cell count in log phase at 100 ug/ml after 5 hrs. The method, boiled down: (§6)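 Deletion mutants were made by the Datsenko–Wanner method. Log-phase or stationary-phase cultures were exposed to ampicillin at 100 μg/ml. CFU/ml was determined at the start and after 5, 24 and 72 h of exposure.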

Assay [11] concerns Escherichia coli. Description: Antibacterial activity against Escherichia coli K12 containing deletion deltahipA mutant assessed as cell count in stationary phase at 100 ug/ml after 24 hrs. The method in brief:
as §6

Assay [12] concerns Escherichia coli. Description: Antibacterial activity against Escherichia coli K12 mutant JHU313 containing plasmid PhoU at 100 ug/ml after 48 hrs by disc diffusion method. The method in brief:
as §2
(Agar diffusion results depend on both activity and mobility in agar.)

Assay [13] deals with Escherichia coli. Description: Antibacterial activity against Escherichia coli K12 PhoU wild type W3110 at 1.5 ug/ml after 48 hrs by disc diffusion method. The method in brief:
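Kirby-Bauer disc assay. Log-phase LB broth culture (10⁸ bacteria) was spread on LB agar for confluent growth. 7 mm nitrocellulose discs soaked in antibiotic solution at the listed concentration were placed on the agar. Inhibition zone diameter (mm) was measured after 48 h at 37°C.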

In assay [14] the test system is Escherichia coli. Kind of assay: Antibacterial activity against Escherichia coli K12 mutant JHU313 containing plasmid PhoU after 16 hrs by serial dilution method. Conditions: K12, 16 h. The method, boiled down: as §5
The subject of assay [15] is Escherichia coli. Description: Antibacterial activity against Escherichia coli K12 mutant JHU313 after 16 hrs by serial dilution method. Conditions: K12, 16 h. The method, boiled down: as §5
Assay [16] relates to Escherichia coli. Kind of assay: Antibacterial activity against Escherichia coli K12 PhoU wild type W3110 at 6 ug/ml after 48 hrs by disc diffusion method. The method in brief:
(§7)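 Kirby-Bauer disc assay. Log-phase LB culture (10⁸ bacteria) was spread for confluent growth on LB agar. 7 mm nitrocellulose discs soaked in antibiotic at the listed concentrations were laid on the agar. Inhibition zone diameter (mm) was measured after 48 h at 37°C.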

The test system of assay [17] is Escherichia coli. Kind of assay: Antibacterial activity against Escherichia coli K12 containing deletion deltaphoR mutant assessed as cell count in stationary phase at 100 ug/ml after 5 hrs. The method in brief:
as §1

Assay [18] concerns Escherichia coli. Kind of assay: Antibacterial activity against Escherichia coli K12 PhoU wild type W3110 assessed as cell count in stationary phase at 100 ug/ml after 3 days. The method in brief:
as §4

Assay [19] has as its system Escherichia coli. Kind of assay: Antibacterial activity against Escherichia coli K12 containing PhoU mutant assessed as cell count in stationary phase at 3 ug/ml after 5 days. The method, boiled down: as §4
For assay [20], the system named is Escherichia coli. Kind of assay: Antibacterial activity against Escherichia coli K12 PhoU wild type W3110 assessed as cell count in log phase at 3 ug/ml after 10 days. The method in brief:
as §4

The subject of assay [21] is Escherichia coli. Kind of assay: Antibacterial activity against Escherichia coli K12 containing PhoU mutant assessed as cell count in stationary phase at 3 ug/ml after 1 week. The method in brief: as §4
The test system of assay [22] is Escherichia coli. Kind of assay: Antibacterial activity against Escherichia coli K12 PhoU wild type W3110 at 0.5 ug/ml after 48 hrs by disc diffusion method. The method, boiled down:
as §7

Assay [23] has as its system Escherichia coli. Description: Antibacterial activity against Escherichia coli K12 PhoU wild type W3110 assessed as cell count in log phase at 3 ug/ml after 1 week. The method, boiled down: as §4
Assay [24] concerns Escherichia coli. Kind of assay: Antibacterial activity against Escherichia coli K12 mutant JHU313 at 4 ug/ml after 48 hrs by disc diffusion method. The method in brief:
as §2

For assay [25], the system named is Escherichia coli. Description: Antibacterial activity against Escherichia coli K12 PhoU wild type W3110 assessed as cell count in stationary phase at 3 ug/ml after 1 day. The method in brief: as §4
Assay [26] concerns Escherichia coli. Kind of assay: Antibacterial activity against Escherichia coli K12 containing PhoU mutant assessed as cell count in log phase at 3 ug/ml after 1 day. The method, boiled down: as §4
In assay [27] the test system is Escherichia coli. Description: Antibacterial activity against Escherichia coli K12 mutant JHU313 containing plasmid PhoU at 0.5 ug/ml after 48 hrs by disc diffusion method. The method in brief:
as §2

Assay [28] deals with Escherichia coli. Description: Antibacterial activity against Escherichia coli K12 mutant JHU313 at 0.5 ug/ml after 48 hrs by disc diffusion method. The method in brief:
as §2

Assay [29] deals with Escherichia coli. Kind of assay: Antibacterial activity against Escherichia coli K12 containing deletion deltaphoU mutant assessed as cell count in stationary phase at 3 ug/ml after 3 days. The method, boiled down: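 Log-phase or stationary-phase cultures of the ΔphoU deletion mutant (Datsenko–Wanner construction) were exposed to norfloxacin 3 μg/ml in MOPS minimal medium, pH 5.0, at 37°C without shaking, for up to 10 days. Sampled aliquots were washed in saline and plated on LB agar for CFU/ml.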

Values after ≈ are worked out from the molar mass of the structure shown.

In the case of `CC1(C)S[C@@H]2[C@H](NC(=O)[C@H](N)c3ccccc3)C(=O)N2[C@H]1C(=O)O` [AMPICILLIN], the CFU with Escherichia coli [1] was 7 10^6/ml; with Escherichia coli [2], 5 10^7/ml; with Escherichia coli [4] it was 5 10^9/ml; in the assay with Escherichia coli [5], 20 mL⁻¹; in the assay on Escherichia coli [7] it was 3 10^3/ml; in the assay with Escherichia coli [8] it was 0 mL⁻¹. Moreover, the CFU in the assay on Escherichia coli [10] is reported as 1 10^4/ml; in the assay on Escherichia coli [11] it was 1.8 10^9/ml; in the assay with Escherichia coli [17], 4 10^9/ml; with Escherichia coli [18] it was 1 10^8/ml. The inhibition zone (IZ) in the assay with Escherichia coli [3] came to 40 mm; in the assay on Escherichia coli [12] it was 40 mm; with Escherichia coli [13] it was 21 mm; in the assay on Escherichia coli [16], 25 mm. The MBC worked out at 12.5 µg/mL (≈ 35.8 µM) in the assay with Escherichia coli [6], 6.25 µg/mL (≈ 17.9 µM) against Escherichia coli [9], 12.5 µg/mL (≈ 35.8 µM) in the assay on Escherichia coli [14] and 6.25 µg/mL (≈ 17.9 µM) with Escherichia coli [15]. Also, the minimum inhibitory concentration (MIC) against Escherichia coli [6] is 3.1 µg/mL (≈ 8.87 µM); in the assay on Escherichia coli [9], 1.5 µg/mL (≈ 4.29 µM); in the assay on Escherichia coli [14], 3.1 µg/mL (≈ 8.87 µM); against Escherichia coli [15], 1.5 µg/mL (≈ 4.29 µM).

On to `CCn1cc(C(=O)O)c(=O)c2cc(F)c(N3CCNCC3)cc21` [NORFLOXACIN], for which the CFU in the assay on Escherichia coli [19] was 0 mL⁻¹; in the assay with Escherichia coli [20], 0 mL⁻¹; with Escherichia coli [21], 0 mL⁻¹; in the assay on Escherichia coli [23] it was 0 mL⁻¹; in the assay with Escherichia coli [25], 4 10^9/ml; in the assay on Escherichia coli [26], 4 10^5/ml. For the same molecule, in the assay on Escherichia coli [29], the CFU is recorded as 3 10^5/ml. In addition, the MBC came to 1 µg/mL (≈ 3.13 µM) in the assay with Escherichia coli [6], 0.5 µg/mL (≈ 1.57 µM) in the assay with Escherichia coli [9], 1 µg/mL (≈ 3.13 µM) against Escherichia coli [14] and 0.5 µg/mL (≈ 1.57 µM) against Escherichia coli [15]. In addition, the MIC in the assay on Escherichia coli [6] came to 0.5 µg/mL (≈ 1.57 µM); in the assay with Escherichia coli [9] it was 0.125 µg/mL (≈ 0.391 µM); with Escherichia coli [14] it was 0.5 µg/mL (≈ 1.57 µM); against Escherichia coli [15] it was 0.125 µg/mL (≈ 0.391 µM). Moreover, the inhibition zone (IZ) in the assay on Escherichia coli [22] worked out at 27 mm; in the assay with Escherichia coli [24], 37 mm; in the assay on Escherichia coli [27], 31 mm; in the assay on Escherichia coli [28], 30 mm.

For orientation: MBC means the smallest concentration meeting the test's criterion for killing. Lower therefore signals greater bactericidal potency. As a reminder, the MIC is the least concentration at which growth counts as inhibited.
